Measured values pooled from the literature.
Protocols differ between the studies behind these lines.
Cell line: U-87 MG
Effect on: cell growth or viability

Compound	method	tested at	time	measurement	value
CC(C)C[C@H](NC(=O)[C@H](Cc1ccccc1)NC(=O)c1cnccn1)B(O)O	ATP luminescence	–	–	IC50	0.02 µM
Fc1ccc2[nH]cc(CNCC3(N4CCC(F)C4)COC3)c2c1 (centres unmarked)	–	30 µM	48 h	viability	94.6%
Cn1nnc2c(-c3ccccc3)ncn2c1=O	resazurin	–	7 days	IC50	9 µM
c1cc2c(cc1CNCC1(N3CCCC3)COC1)OCCO2	–	30 µM	48 h	viability	95.7%
Cn1nnc2c(C(N)=O)ncn2c1=O	resazurin	–	7 days	IC50	51 µM
Cn1nnc2c(C(N)=O)ncn2c1=O	MTT	–	72 h	IC50	596 µM
Cc1cc(NC(=O)c2cccc3cc(-c4cccc5[nH]nc(N)c45)ccc23)ccc1F	CCK-8	–	72 h	IC50	> 20 µM
COc1cccc2c1C(=O)c1c(O)c3c(c(O)c1C2=O)C[C@@](O)(C(=O)CO)C[C@@H]3O[C@H]1C[C@H](N)[C@H](O)[C@H](C)O1	WST-1	–	72 h	IC50	0.04 µM
Cc1ccc(C(=O)Nc2ccc(Oc3cc4cnn(C)c4cc3-c3cn[nH]c3)c(F)c2)c(=O)n1-c1ccc(F)cc1	ATP luminescence	–	–	IC50	0.129 µM
FC1CCN(C2(CNCc3ccc(-c4ccccc4)o3)COC2)C1 (centres unmarked)	–	30 µM	48 h	viability	46.6%
Cn1nnc2c(Cl)ncn2c1=O	resazurin	–	7 days	IC50	15 µM
COc1cc(Nc2nccc(-c3cnn4nc(OC)ccc34)n2)cc(C(F)(F)F)c1	ATP luminescence	–	–	IC50	0.84 µM
Fc1ccc2c(CNCC3(N4CCC(F)C4)COC3)c[nH]c2c1 (centres unmarked)	–	30 µM	48 h	viability	97.6%
COc1cccc2c1C(=O)c1c(O)c3c(c(O)c1C2=O)C[C@@](O)(C(=O)CO)C[C@@H]3O[C@H]1C[C@H](N)[C@H](O)[C@H](C)O1	SRB	–	–	IC50	0.1 µM
CCN(CC)C(=O)c1ncn2c(=O)n(C)nnc12	resazurin	–	7 days	IC50	80 µM
c1cc2cc(CNCC3(N4CCCC4)COC3)ccc2[nH]1	–	30 µM	48 h	viability	98.6%
Oc1c(C(c2ccc(F)cc2)N2CCCCC2)ccc2c1CCC2 (centres unmarked)	MTT	30 µM	–	inhibition	28%
